# ChEMBL document CHEMBL2346664, “Synthesis, characterization and in vitro anticancer evaluation of novel 1,2,4-triazolin-3-one derivatives” (2013)
# Tests used:
# Format in all cases: functional
# [1] = tested on: HL-60(TB); test: Growth inhibition of human HL-60(TB) cells assessed as cell growth at 10 '-6 M after 48 hrs by sulforhodamine B assay; conditions: HL-60, 48 h, read-out: Activity
# Procedure, shortened: (§1)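 Five-dose NCI protocol with final concentrations of 0.01–100 µM and drug diluted from a DMSO stock (400× the top concentration) in medium with gentamicin. Cells were pre-incubated 24 h, then exposed 48 h at 37 °C. Suspension cells were fixed with 16% final TCA, SRB-stained and read at 515 nm. Percentage growth at each level was [(Ti−Tz)/(C−Tz)]×100, or [(Ti−Tz)/Tz]×100 when Ti < Tz.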
# [2] = tested on: SF-295; test: Growth inhibition of human SF295 cells assessed as cell growth at 10 '-7 M after 48 hrs by sulforhodamine B assay; conditions: SF-295, 48 h, read-out: Activity
# [3] = tested on: KM12; test: Growth inhibition of human KM12 cells assessed as growth inhibition at 10 uM after 48 hrs by sulforhodamine B assay; conditions: KM12, 48 h, read-out: GI
# [4] = tested on: SN12C; test: Growth inhibition of human SN12C cells assessed as cell growth at 10 '-6 M after 48 hrs by sulforhodamine B assay; conditions: read-out: Activity
# [5] = tested on: RXF 393; test: Growth inhibition of human RXF393 cells assessed as growth inhibition at 10 uM after 48 hrs by sulforhodamine B assay; conditions: RXF 393, 48 h, read-out: GI
# [6] = tested on: CAKI-1; test: Growth inhibition of human CAKI-1 cells assessed as cell growth at 10 '-4 M after 48 hrs by sulforhodamine B assay; conditions: CAKI-1, 48 h, read-out: Activity
# Procedure, shortened: (§2)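 Percent growth at each of the five concentrations of the 48 h continuous-exposure NCI SRB screen. Drug stocks were in DMSO at 400× the top final concentration and diluted in medium with gentamicin. Growth was calculated as [(Ti-Tz)/(C-Tz)]×100 when Ti ≥ Tz, or [(Ti-Tz)/Tz]×100 when Ti < Tz. Tz plates were fixed at drug addition; untreated wells served as control. Absorbance was read at 515 nm.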
# [7] = tested on: UACC-62; test: Growth inhibition of human UACC62 cells assessed as cell growth at 10 '-4 M after 48 hrs by sulforhodamine B assay; conditions: UACC-62, 48 h, read-out: Activity
# [8] = tested on: K562; test: Growth inhibition of human K562 cells assessed as cell growth at 10 '-7 M after 48 hrs by sulforhodamine B assay; conditions: K562, 48 h, read-out: Activity
# [9] = tested on: HT-29; test: Growth inhibition of human HT-29 cells assessed as cell growth at 10 '-8 M after 48 hrs by sulforhodamine B assay; conditions: HT-29, 48 h, read-out: Activity
# [10] = Growth inhibition of human NCI-ADR-RES cells assessed as cell growth at 10 '-6 M after 48 hrs by sulforhodamine B assay; conditions: read-out: Activity
# [11] = tested on: A549; test: Growth inhibition of human A549 cells assessed as cell growth at 10 '-5 M after 48 hrs by sulforhodamine B assay; conditions: A549, 48 h, read-out: Activity; procedure, shortened: as §2
# [12] = tested on: MCF7; test: Growth inhibition of human MCF7 cells assessed as cell growth at 10 '-8 M after 48 hrs by sulforhodamine B assay; conditions: MCF7, 48 h, read-out: Activity
# [13] = tested on: BT-549; test: Growth inhibition of human BT549 cells assessed as cell growth at 10 '-7 M after 48 hrs by sulforhodamine B assay; conditions: BT-549, 48 h, read-out: Activity; procedure, shortened: as §2
# [14] = tested on: OVCAR-8; test: Growth inhibition of human OVCAR8 cells after 48 hrs by sulforhodamine B assay; conditions: OVCAR-8, 48 h
# [15] = tested on: KM12; test: Growth inhibition of human KM12 cells assessed as cell growth at 10 '-7 M after 48 hrs by sulforhodamine B assay; conditions: KM12, 48 h, read-out: Activity
# [16] = tested on: TK-10; test: Growth inhibition of human TK10 cells assessed as cell growth at 10 '-6 M after 48 hrs by sulforhodamine B assay; conditions: TK-10, 48 h, read-out: Activity
# [17] = tested on: IGROV-1; test: Growth inhibition of human IGROV1 cells assessed as cell growth at 10 '-8 M after 48 hrs by sulforhodamine B assay; conditions: IGROV-1, 48 h, read-out: Activity
# [18] = tested on: NCI-H460; test: Growth inhibition of human NCI-H460 cells assessed as cell growth at 10 '-7 M after 48 hrs by sulforhodamine B assay; conditions: NCI-H460, 48 h, read-out: Activity
# [19] = tested on: HOP-62; test: Growth inhibition of human HOP62 cells assessed as cell growth at 10 '-6 M after 48 hrs by sulforhodamine B assay; conditions: HOP-62, 48 h, read-out: Activity
# [20] = tested on: SF-268; test: Growth inhibition of human SF268 cells assessed as cell growth at 10 '-4 M after 48 hrs by sulforhodamine B assay; conditions: SF-268, 48 h, read-out: Activity
# [21] = tested on: UACC-257; test: Growth inhibition of human UACC257 cells assessed as cell growth at 10 '-5 M after 48 hrs by sulforhodamine B assay; conditions: UACC-257, 48 h, read-out: Activity
# [22] = Growth inhibition of human Hs 578T cells assessed as cell growth at 10 '-8 M after 48 hrs by sulforhodamine B assay; conditions: read-out: Activity
# [23] = tested on: ACHN; test: Growth inhibition of human ACHN cells after 48 hrs by sulforhodamine B assay
# Procedure, shortened: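 NCI 60-cell-line five-dose screen at 0.01, 0.1, 1, 10 and 100 µM final. Cells were plated at 5,000–40,000/well and grown 24 h at 37 °C, 5% CO2, then exposed to drug continuously for 48 h. Adherent cells were fixed with cold TCA (10% final) and stained with SRB; absorbance read at 515 nm. GI50 is the concentration where [(Ti-Tz)/(C-Tz)]×100 = 50, with Tz plates fixed at drug addition.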
# [24] = tested on: SF-268; test: Growth inhibition of human SF268 cells assessed as cell growth at 10 '-7 M after 48 hrs by sulforhodamine B assay; conditions: SF-268, 48 h, read-out: Activity
# [25] = tested on: RPMI-8226; test: Growth inhibition of human RPMI8226 cells assessed as cell growth at 10 '-5 M after 48 hrs by sulforhodamine B assay; conditions: RPMI-8226, 48 h, read-out: Activity
# [26] = tested on: OVCAR-3; test: Growth inhibition of human OVCAR3 cells assessed as cell growth at 10 '-5 M after 48 hrs by sulforhodamine B assay; conditions: OVCAR-3, 48 h, read-out: Activity
# [27] = tested on: HL-60(TB); test: Growth inhibition of human HL-60(TB) cells assessed as cell growth at 10 '-7 M after 48 hrs by sulforhodamine B assay; conditions: HL-60, 48 h, read-out: Activity; procedure, shortened: as §1
# [28] = tested on: SNB-75; test: Growth inhibition of human SNB75 cells assessed as cell growth at 10 '-7 M after 48 hrs by sulforhodamine B assay; conditions: SNB-75, 48 h, read-out: Activity
# [29] = tested on: OVCAR-8; test: Growth inhibition of human OVCAR8 cells assessed as cell growth at 10 '-6 M after 48 hrs by sulforhodamine B assay; conditions: OVCAR-8, 48 h, read-out: Activity
# [30] = read-out: LD50 (the source's name)
smiles,measurement,setting,value
Cc1cc(=O)oc2cc(OCCn3c(C)nn(-c4ccc(Cl)cc4)c3=O)ccc12,growth at 1 µM,[1],91%
same,growth at 0.1 µM,[2],85%
same,inhibition of growth at 10 µM,[3],68.6%
same,growth at 1 µM,[4],82%
same,inhibition of growth at 10 µM,[5],62.6%
same,growth at 100 µM,[6],52%
same,growth at 100 µM,[7],30%
same,growth at 0.1 µM,[8],106%
same,growth at 0.01 µM,[9],104%
same,growth at 1 µM,[10],61%
same,growth at 10 µM,[11],37%
same,growth at 0.01 µM,[12],98%
same,growth at 0.1 µM,[13],104%
same,GI50,[14],5.17 µM
same,TGI,[14],> 1 µM
same,CC50,[14]; [30],> 1 µM
same,growth at 0.1 µM,[15],105%
same,growth at 1 µM,[16],114%
same,growth at 0.01 µM,[17],108%
same,growth at 0.1 µM,[18],99%
same,growth at 1 µM,[19],89%
same,growth at 100 µM,[20],36%
same,growth at 10 µM,[21],40%
same,growth at 0.01 µM,[22],88%
same,GI50,[23],5.59 µM
same,TGI,[23],> 1 µM
same,CC50,[23]; [30],> 1 µM
same,growth at 0.1 µM,[24],99%
same,growth at 10 µM,[25],50%
same,growth at 10 µM,[26],7%
same,growth at 0.1 µM,[27],104%
same,growth at 0.1 µM,[28],79%
same,growth at 1 µM,[29],97%
